# Results pooled from the literature.
# Lines come from different studies, so protocols differ.
# Organism: Hepatitis C virus
# Observed: viral replication
# Action: inhibitor
Structure (SMILES),method,cells,strain,time,notes,EC50
O=C1OC[C@H]2OC(O)[C@H](O)[C@@H](O)[C@@H]2OC(=O)c2cc(O)c(O)c(O)c2-c2c(O)c(O)c3oc(=O)c4c(c(O)c(O)c5oc(=O)c2c3c54)-c2c1cc(O)c(O)c2O (mixture of isomers),,Huh-7,GETYPE2A,48 h,replicon,> 150000 nM
CCC(CC)COC(=O)[C@H](C)N[P@](=O)(OC[C@H]1O[C@@](C#N)(c2ccc3c(N)ncnn23)[C@H](O)[C@@H]1O)Oc1ccccc1,,Huh7.5,GETYPE3 GETYPE3A,,replicon,190 nM
C=C1CC[C@H](O)C/C1=C/C=C1\CCC[C@]2(C)[C@@H]([C@H](C)/C=C/[C@H](C)C(C)C)CC[C@@H]12,luciferase,BM4-5,GETYPE1B,72 h,replicon,12800 nM
CC(C)(C)OC(=O)N[C@H]1CCCCC/C=C\[C@@H]2C[C@@]2(C(=O)NS(=O)(=O)C2CC2)NC(=O)[C@@H]2C[C@@H](OC(=O)N3Cc4cccc(F)c4C3)CN2C1=O,,Huh-7,GETYPE1A GETYPE1B,96 h,replicon,0.57 nM
CC(C)(CO)C(=O)SCCOP(=O)(NCc1ccccc1)OC[C@H]1O[C@@H](n2cnc3c(=O)[nH]c(N)nc32)[C@](C)(O)[C@@H]1O (mixture of isomers),,Huh-7,GETYPE1,,replicon,300 nM
CN1CCN(C(c2ccccc2)c2ccc(Cl)cc2)CC1 (racemic),,Huh-7.5.1,GETYPE2A,48 h,replicon,44 nM
COc1nc(N)nc2c1ncn2[C@@H]1O[C@H](COP(=O)(N[C@@H](C)C(=O)OCC(C)(C)C)Oc2cccc3ccccc23)[C@@H](O)[C@@]1(C)O (stereo partly drawn),,,GETYPE1A,96 h,replicon,1.4 nM
C[C@H](NC(=O)OCc1ccccc1)C(=O)Nc1ccc(C2S/C(=N\c3cccc(F)c3)N(Cc3ccco3)C2=O)cc1 (stereo partly drawn),,Huh-7,GETYPE1B,,replicon,570 nM
C=C1/C(=C\C=C2/CCC[C@]3(C)[C@@H]([C@H](C)CCCC(C)(C)O)CC[C@@H]23)C[C@@H](O)C[C@@H]1O,luciferase,,GETYPE2A,72 h,replicon,5430 nM
O=c1oc2c(O)c(O)cc3c(=O)oc4c(O)c(O)cc1c4c23,,Huh-7,GETYPE2A,48 h,replicon,~60000 nM
COC(=O)N[C@H](C(=O)N1CCC[C@H]1c1ncc(-c2ccc(-c3ccc(-c4cnc([C@@H]5CCCN5C(=O)[C@@H](NC(=O)OC)C(C)C)[nH]4)cc3)cc2)[nH]1)C(C)C,,,GETYPE2A,,replicon,0.103 nM
CCC(=O)Nc1cc(C(=O)Nc2ccc(CN3CCN(C)CC3)c(C(F)(F)F)c2)ccc1OC,qPCR,Huh7.5,GETYPE2A,72 h,,< 1500 nM
